High-throughput results deposited in PubChem BioAssay by several laboratories.
Compounds with a hit are over-represented: about 2.9% of the library has one in this group of screens.
MC4R barr agon: MC4R agonists recruiting beta-arrestin, primary screen, cell-based, luminescence, agonist arm of biased-ligand search. AID 540308, 2011. U2OS MC4R beta-arrestin complementation; percent of melanotan II response, DMSO zero. Melanocortin receptor 4 (Homo sapiens), P32245. 0.98% of 360,000 active. activation, % at 8.9 µM;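 active means activation above a per-plate cutoff, the mean activation of sample wells on that plate plus 3 SD, cut at about 8% in these data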
Target sequence (P32245 whole entry, looked up): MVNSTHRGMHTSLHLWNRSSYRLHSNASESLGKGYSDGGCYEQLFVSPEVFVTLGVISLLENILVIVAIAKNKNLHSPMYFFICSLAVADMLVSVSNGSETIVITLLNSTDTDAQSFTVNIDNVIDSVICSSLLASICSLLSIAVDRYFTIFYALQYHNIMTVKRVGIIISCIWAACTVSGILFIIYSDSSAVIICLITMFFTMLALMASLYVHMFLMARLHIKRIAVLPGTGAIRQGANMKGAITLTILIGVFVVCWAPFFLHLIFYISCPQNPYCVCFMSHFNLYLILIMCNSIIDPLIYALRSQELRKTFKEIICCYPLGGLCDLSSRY
Efflux pump inh: inhibitors of Candida efflux pumps in yeast, primary screen, S. cerevisiae, Nile Red, multiplex. S. cerevisiae Candida pump triplex. inhibition, % at 10 µM. 0.44% of 330,000 active. AID 485275, 2010;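 active means plate passing quality check with inhibition over a set limit, or well fluorescence over plate mean plus 4 SD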;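 further: Nile Red retained in pooled yeast measured as flow cytometry median fluorescence; higher means more Nile Red kept so more efflux inhibition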
MC4R antagonist: MC4R antagonists of cAMP signaling, primary screen, cell-based, TR-FRET, antagonist arm of biased-ligand search | Melanocortin receptor 4 (Homo sapiens), P32245 | MC4R-expressing cells, MTII-stimulated cAMP, LANCE TR-FRET | inhibition, % at 6.5 µM | 0.48% of 360,000 active;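 active means inhibition above its plate's cutoff, the mean of tested wells on that plate plus 3 SD, cut at about 29% in these data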
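System: U2OS-MC4R stable cell line; Technique: Eu-cAMP/anti-cAMP TR-FRET, emission 671 nm; Repeats: single well per compound; Also added: Melanotan II; Dosing: one concentration, 6.5 µM nominal; Schedule: 30-min compound, 1-h challenge, 1-h detection, room temperature.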
H9c2 TAG inh: inhibitors of triacylglycerol accumulation, primary screen, cell-based, uHTS, fluorescence, H9c2 | H9c2 cells, Nile Red lipid (TAG) fluorescence; cells loaded with 200 µM oleic acid | inhibition, % at 12.5 µM | 0.66% of 230,000 active;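 active means pattern-corrected inhibition of lipid staining of at least 50% with the nuclear-stain viability signal not falling by more than 50%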
Calb FLC: C. albicans growth inhibition with fluconazole, primary screen, CaCi-2 strain, Alamar Blue fluorescence; C. albicans CaCi-2 + fluconazole, 48 h; growth inhibition, % (test concentration not listed); 0.57% of 300,000 active;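 active means growth inhibition above about 58% in most replicates, limit read from the data, passing the limit was not always enough; inconclusive means exactly half the replicates above a set limit; inactive means most replicates below a set limit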;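 further: all wells also contain fluconazole at 8 µg/ml as a sub-toxic cotreatment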
GalR3 antag: GalR3 antagonists in HEK293 cells, primary screen, cell-based, fluorescence readout | inhibition, % at 3 µM | AID 651719, 2012 | 0.44% of 360,000 active | HEK293 GalR3-CNG cAMP membrane potential fluorescence; galR3 body fused to GalR1 C-terminus;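 active means inhibition above the screen-wide average plus 3 SD, cut at about 13% in these data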;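 further: forskolin and galanin both at EC90 stimulate the cells; cAMP rise reported by CNG channel membrane potential dye signal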
Target sequence (O60755 1-299 limits assumed): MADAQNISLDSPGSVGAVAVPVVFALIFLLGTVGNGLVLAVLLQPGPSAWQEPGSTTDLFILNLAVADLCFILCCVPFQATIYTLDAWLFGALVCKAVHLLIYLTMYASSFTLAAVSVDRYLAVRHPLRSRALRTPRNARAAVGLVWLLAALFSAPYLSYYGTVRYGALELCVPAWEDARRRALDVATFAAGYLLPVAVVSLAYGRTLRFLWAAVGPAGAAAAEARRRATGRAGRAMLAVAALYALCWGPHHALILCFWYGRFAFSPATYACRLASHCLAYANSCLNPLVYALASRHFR
cAMP nonselect: nonselective cAMP signaling inhibitors, parental cells, counter-screen for MC4R biased antagonist project, cell-based, TR-FRET, U2OS, forskolin, triplicate; shares compounds with MC4R antagonist; LANCE TR-FRET; inhibition, % at 6.5 µM; 26% of 1,600 active;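 active means mean inhibition over triplicates above the low-control well mean plus 3 SD, set per campaign, cut at about 13% in these data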;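 further: signal is single emission at 671 nm which falls as cellular cAMP rises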
MC4R cAMP antag: MC4R cAMP antagonists, retest, confirmation, cell-based, TR-FRET. shares compounds with MC4R antagonist. MC4R-expressing cells, MTII-stimulated cAMP. inhibition, % at 6.5 µM. 27% of 1,600 active. AID 602195, 2012; in the data active means inhibition above about 29%
Of the large screens only hits and unclear results are named; the others gave an inactive call (follow-up assays come after a bar, where shown).

CCOC(=O)C(C)(C)N(Cc1ccc(Cl)cc1)S(=O)(=O)c1ccc(Cl)c([N+](=O)[O-])c1	none (no result: MC4R barr agon, MC4R antagonist, H9c2 TAG inh, GalR3 antag)
CCOC(=O)c1c(-c2ccccc2)csc1NC(=O)COc1ccc2c(C)cc(=O)oc2c1	MC4R antagonist 30 (no result: H9c2 TAG inh) | cAMP nonselect inactive | MC4R cAMP antag inactive
O=C(OC1CCOC1=O)c1cc(-c2ccc(Cl)cc2)nc2ccccc12 (configuration not stated)	MC4R antagonist 35.1 (no result: H9c2 TAG inh) | cAMP nonselect 17.4 | MC4R cAMP antag inactive
COc1ccc(C(NC(=O)c2cccnc2)c2cc(Cl)c3cccnc3c2O)cc1OC (configuration not stated)	none (no result: H9c2 TAG inh)
COCCn1c(SCC(=O)Nc2cc(C)on2)nc2ccccc2c1=O	none (no result: Calb FLC)
O=c1c2ccccc2sn1-c1nccs1	MC4R antagonist 38 (no result: Efflux pump inh, H9c2 TAG inh) | cAMP nonselect inactive | MC4R cAMP antag inactive
CCNC(=O)COC(=O)c1cc(S(=O)(=O)N2CCCc3ccccc32)ccc1Cl	MC4R antagonist 33 | cAMP nonselect 25 | MC4R cAMP antag 41
Cc1cccc(C(=O)Nc2ccc(C(=O)/C=C/c3cccnc3)cc2)c1	MC4R antagonist 30 (no result: H9c2 TAG inh) | cAMP nonselect inactive | MC4R cAMP antag inactive
COC(=O)C1CCN(C(=O)COC(=O)CNC(=O)c2ccc(Cl)cc2Cl)CC1	MC4R antagonist 34 (no result: Calb FLC) | cAMP nonselect 14 | MC4R cAMP antag inactive
Cc1ccc(-c2n[nH]c(=S)n2/N=C/c2sccc2C)cc1	none
NS(=O)(=O)c1ccc(NC(=O)COC(=O)c2ncc(Cl)c(Cl)c2Cl)cc1	MC4R antagonist 32 (no result: Calb FLC) | cAMP nonselect inactive | MC4R cAMP antag 29
COc1ccccc1OCCSc1nc2ccccc2n1CC(=O)O	none (no result: Efflux pump inh, Calb FLC)
O=C(Nc1cccc(Cl)c1)c1nc[nH]c1C(=O)Nc1ccccc1F	none (no result: Efflux pump inh, Calb FLC)
CCOC(=O)CSc1ccc(-c2nc3ccccc3[nH]2)cn1	none
Cc1cc(C)cc(-n2c(SCC(=O)Nc3cccc(S(=O)(=O)NC4=NCCCCC4)c3)nc3ccccc3c2=O)c1	MC4R antagonist 29 (no result: H9c2 TAG inh) | cAMP nonselect inactive | MC4R cAMP antag inactive
O=C(O)CCCN1C(=O)/C(=C\c2ccco2)SC1=S	none (no result: Efflux pump inh)
C#CC(=O)N(c1ccc(OC)c(OC)c1)C(C(=O)NC1CCCC1)c1cccs1 (configuration not stated)	MC4R barr agon 10.5, MC4R antagonist 61.7 (no result: H9c2 TAG inh) | cAMP nonselect inactive | MC4R cAMP antag 63.3
O=C(NCC1CCCO1)c1nn2c(c1Cl)NC(c1ccc(F)cc1)CC2C(F)(F)F (configuration not stated)	none (no result: Calb FLC)
Cc1ccc(CN(C(=O)c2ccc(Cl)c([N+](=O)[O-])c2)C2CCS(=O)(=O)C2)o1 (configuration not stated)	MC4R antagonist 36.9 (no result: H9c2 TAG inh) | cAMP nonselect 18.8 | MC4R cAMP antag 36.9
C=CCNc1ccc2c(c1)OC[C@@H](CC(C)C)NS2(=O)=O	none (no result: MC4R barr agon, Efflux pump inh, MC4R antagonist, H9c2 TAG inh, Calb FLC)
COc1ccc(N2CCN(C(CNC(=O)C(=O)NCc3ccc4c(c3)OCO4)c3ccco3)CC2)cc1 (configuration not stated)	MC4R antagonist 29 | cAMP nonselect inactive | MC4R cAMP antag inactive
O=C(O)c1cc(-c2cccs2)nc2ccc(Br)cc12	MC4R antagonist 111 (no result: H9c2 TAG inh) | cAMP nonselect 98 | MC4R cAMP antag 153
CCOC(=O)c1sc(NC(=O)CC)nc1C	none
O=C(c1cc2ccccc2cc1O)N1CCCC1	none (no result: H9c2 TAG inh)
Cc1cc(C)n(-c2nnc(NC34CC5CC(CC(C5)C3)C4)nn2)n1	MC4R antagonist 29 (no result: H9c2 TAG inh) | cAMP nonselect inactive | MC4R cAMP antag inactive
CC(=O)c1cc(C#N)c(NCc2ccccc2)nc1C	none (no result: H9c2 TAG inh)
COc1ccc(NC(=O)NCc2ccco2)c(OC)c1	MC4R antagonist 33 | cAMP nonselect inactive | MC4R cAMP antag inactive
Cc1ccc(S(=O)(=O)/N=C2/C=C(Sc3ncn[nH]3)C(=O)c3ccccc32)c(C)c1	none (no result: MC4R barr agon, MC4R antagonist, H9c2 TAG inh, Calb FLC, GalR3 antag)
CCCCNc1c(-c2cccc(-c3ccc(OC)cc3)c2)nc2ccc(C)cn12	MC4R antagonist 40 | cAMP nonselect 15 | MC4R cAMP antag 41
S=c1[nH]c(-c2ccccc2)cn1/N=C/c1ccccc1Br	none
CCc1nnc(NC(=O)c2nc(S(=O)(=O)Cc3ccccc3)ncc2Cl)s1	MC4R antagonist 30.4 (no result: H9c2 TAG inh) | cAMP nonselect inactive | MC4R cAMP antag inactive
Cc1cnc(NC(=O)Cc2ccccc2Cl)s1	MC4R antagonist 29.8 (no result: H9c2 TAG inh) | cAMP nonselect inactive | MC4R cAMP antag inactive
COc1ccc(C(O)c2nc(-c3cccc(NC(C)=O)c3)cs2)cc1 (configuration not stated)	none (no result: Efflux pump inh, Calb FLC)
CCCCOCCCNC(=O)C[C@@H]1C[C@@]2(C(=O)OC)CC(C)(C)CC=C2N(Cc2ccco2)C1=O	none (no result: MC4R barr agon, Efflux pump inh, MC4R antagonist, H9c2 TAG inh, Calb FLC)
Cc1ccc(S(=O)(=O)NCC(=O)OCC(=O)c2cccs2)cc1	MC4R antagonist 38 | cAMP nonselect inactive | MC4R cAMP antag inactive
Cc1ccc(S(=O)(=O)Nc2nc(C)cc(NN)n2)cc1	MC4R antagonist 29 | cAMP nonselect inactive | MC4R cAMP antag inactive
C[C@H]1COc2cc(N3CCCC3)ccc2S(=O)(=O)N1	none (no result: MC4R barr agon, Efflux pump inh, MC4R antagonist, H9c2 TAG inh, Calb FLC)
Cc1cccnc1NC(=O)C(C)N1C(=O)c2ccccc2C1=O (configuration not stated)	MC4R antagonist 31 | cAMP nonselect inactive | MC4R cAMP antag inactive
O=C(COC(=O)c1ccc(NS(=O)(=O)c2cccs2)cc1O)Nc1nc2ccccc2s1	MC4R antagonist 31 | cAMP nonselect inactive | MC4R cAMP antag inactive
COc1ccc(CN2C(=O)c3cccc4cccc(c34)C2c2nc3ccccc3[nH]2)cc1 (configuration not stated)	none (no result: MC4R barr agon, Efflux pump inh, MC4R antagonist, H9c2 TAG inh, Calb FLC)
C[C@@H]1COc2cccc(N3CCC[C@@H]3CO)c2S(=O)(=O)N1	none (no result: MC4R barr agon, Efflux pump inh, MC4R antagonist, H9c2 TAG inh, Calb FLC)
COc1ccc(NC(=O)/C(Cl)=C(/Cl)S(=O)(=O)Cc2ccccc2)cn1	MC4R antagonist 56 (no result: Efflux pump inh) | cAMP nonselect 34 | MC4R cAMP antag 49
